Assay results: ChEMBL document CHEMBL4354867, “Validation and Characterization of Five Distinct Novel Inhibitors of Human Cytomegalovirus” (J Med Chem, 2020)
Calls of active or inactive are those of the source. The rule behind the calls is not given here.

Experiments:
Human betaherpesvirus 5 [1] = assay: Antiviral activity against HCMV Towne infected in human HFF cells assessed as reduction in plaque formation treated with compound following viral infection and incubated for 8 to 10 days by crystal violet staining based assay; assay type: functional, organism-based; settings: Human betaherpesvirus 5, strain Towne
Human betaherpesvirus 5 [2] = assay: Antiviral activity against GCV-resistant HCMV Towne infected in human HFF cells assessed as reduction in plaque formation treated with compound following viral infection and incubated for 8 to 10 days by crystal violet staining based assay; assay type: functional, organism-based; settings: Human betaherpesvirus 5, strain Towne
Human betaherpesvirus 5 [3] = assay: Antiviral activity against HCMV TB40 infected in human HFF cells assessed as reduction in plaque formation treated with compound following viral infection and incubated for 8 to 10 days by crystal violet staining based assay; assay type: functional, organism-based; settings: Human betaherpesvirus 5, TB40, HFF
HFF = assay: Cytotoxicity against human HFF cells assessed as reduction in cell viability incubated for 72 hrs or 10 days by MTT assay; assay type: cell-based
Procedure, shortened: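 MTT assay on uninfected cells exposed to compound for 72 h or 8–10 days, matching the antiviral assay durations. MTT (5 mg/mL stock in PBS) added, then 2–3 h at 37 °C. Formazan absorbance read at 560 nm.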

Human alphaherpesvirus 1 = assay: Antiviral activity against HSV 1 infected in African green monkey Vero cells assessed as reduction in plaque formation incubated for 36 hrs by crystal violet staining based assay; assay type: functional, organism-based
Procedure, shortened: (§1)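 Plaque reduction in Vero cells: virus adsorbed 60 min, then compound added in a carboxymethylcellulose overlay. Plaques counted after 36 h by crystal violet staining.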

Human alphaherpesvirus 2 = assay: Antiviral activity against HSV 2 infected in African green monkey Vero cells assessed as reduction in plaque formation incubated for 36 hrs by crystal violet staining based assay; assay type: functional, organism-based; procedure, shortened: as §1
Human gammaherpesvirus 4 = assay: Antiviral activity against EBV infected in human AKATA cells assessed as reduction in IgG-induced lytic virus replication measured at 48 hrs post-lytic induction by qRT-PCR analysis; assay type: functional, organism-based
[4] = Antiviral activity against Mouse Cytomegalovirus Smith (ATCC VR-1399) infected in mouse MEF cells assessed as reduction in plaque formation measured after 3 days by crystal violet staining based assay; assay type: functional, cell-based, Murine cytomegalovirus (strain Smith)
Procedure, shortened: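 Plaque reduction with MCMV Smith in mouse embryonic fibroblasts, with compound in a carboxymethylcellulose overlay. Assay ended at 3 days and plaques counted after crystal violet staining.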

Human betaherpesvirus 5 [5] = assay: (§2) Antiviral activity against pp28-luciferase expressing HCMV Towne infected in human HFF cells assessed as reduction in viral replication treated with compound at 24 hrs post viral infection at MOI of 1 PFU/cell and measured after 3 days by luciferase reporter gene assay; assay type: functional, organism-based; settings: strain Towne
Procedure, shortened: (§3)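 Time-of-addition in HFFs infected with HCMV Towne (MOI 1). Add-on: compound added at 0, 6, 24 or 48 hpi. Removal: compound added right after infection and washed out after 0, 6, 24 or 48 h. Luciferase read at 72 hpi.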

Human betaherpesvirus 5 [6] = assay: as §2, with “immediately after” for “at 24 hrs post”, “PFU/cell followed by compound washout after 6 hrs” for “PFU/cell”; assay type: functional; settings: for Activity: strain Towne; procedure, shortened: as §3
Human betaherpesvirus 5 [7] = assay: Antiviral activity against HCMV Towne infected in human HFF cells assessed as reduction in plaque formation treated with compound following viral infection at MOI of 1 PFU/cell and measured at 10 days post-infection in presence of letermovir by crystal violet staining based assay; assay type: functional, organism-based; settings: Human betaherpesvirus 5, strain Towne, 240 h
Human betaherpesvirus 5 [8] = assay: Antiviral activity againstpp28-luciferase expressing HCMV Towne infected in human HFF cells assessed as reduction in viral replication treated with compound following viral infection at MOI of 1 PFU/cells measured after 3 days in presence of GCV by luciferase reporter gene assay; assay type: functional, organism-based; settings: Human betaherpesvirus 5, strain Towne, 72 h
Procedure, shortened: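 HFFs in 96-well plates were infected with pp28-luciferase Towne HCMV, in which luciferase is driven by the UL99 late promoter, at MOI 1. A dose-response of each drug alone gave its EC₅₀. Combinations started at twice each EC₅₀ in DMEM with 4% FBS, followed by two-fold serial dilutions, and were added after infection. Luciferase was read in cell lysates at 72 hpi. The Bliss ratio is observed over expected inhibition.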

Human betaherpesvirus 5 [9] = assay: (§4) Antiviral activity against pp28-luciferase harboring UL97 C607Y mutant expressing GCV-resistant HCMV Towne infected in human HFF cells assessed as reduction in viral replication at 0.5 to 3 uM treated with compound following viral infection at MOI of 0.1 PFU/cell and measured at 72 hrs post infection by luciferase reporter gene assay; assay type: functional, organism-based; settings: strain Towne
Procedure, shortened: (§5)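 HFFs infected with GCV-resistant pp28-luciferase Towne (MOI 0.1), then treated with a compound dilution series. Luciferase, driven by the UL99 late promoter, read in cell lysates at 72 hpi. Data are mean ± SD of triplicates from a single experiment.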

Human betaherpesvirus 5 [10] = assay: Antiviral activity against HCMV TB40 infected in human HFF cells assessed as reduction in plaque formation at 0.1 to 3 uM treated with compound following viral infection at […] measured after 8 days by crystal violet staining analysis; assay type: functional, organism-based
Procedure, shortened: (§6)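 HFFs (2 × 10⁵/well) infected with HCMV TB40 at about 100 plaques/well for 90 min. Inoculum removed, then DMEM with 0.5% CMC, 4% FBS and compound added. Incubated at 37 °C; plaques stained with crystal violet and counted at 8 dpi. Experiment repeated three times; one representative shown.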

Human betaherpesvirus 5 [11] = assay: Inhibition of viral protein expression in HCMV Towne infected in human HFF cells assessed as reduction in IE2 expression at 0.1 to 10 uM treated with compound following viral infection at MOI of 1 PFU/cell measured at 72 hrs post infection by Western blot analysis; assay type: functional, organism-based; settings: strain Towne
Procedure, shortened: (§7)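 HFFs infected with HCMV Towne (MOI 1), then treated with compound. Lysates taken at 72 hpi, equal protein loaded on 8–10% Tris-glycine SDS-PAGE and transferred to PVDF. Primary antibodies overnight at 4 °C, HRP secondary, chemiluminescent detection; β-actin as loading control.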

Human betaherpesvirus 5 [12] = assay: Inhibition of viral protein expression in HCMV Towne infected in human HFF cells assessed as reduction in UL44 expression at 0.1 to 10 uM treated with compound following viral infection at MOI of 1 PFU/cell measured at 72 hrs post infection by Western blot analysis; assay type: functional, organism-based; settings: strain Towne; procedure, shortened: as §7
Human betaherpesvirus 5 [13] = assay: Inhibition of viral protein expression in HCMV Towne infected in human HFF cells assessed as reduction in UL84 expression at 0.1 to 10 uM treated with compound following viral infection at MOI of 1 PFU/cell measured at 72 hrs post infection by Western blot analysis; assay type: functional, organism-based; settings: strain Towne; procedure, shortened: as §7
Human betaherpesvirus 5 [14] = assay: Inhibition of viral protein expression in HCMV Towne infected in human HFF cells assessed as reduction in pp65 expression at 0.1 to 10 uM treated with compound following viral infection at MOI of 1 PFU/cell measured at 72 hrs post infection by Western blot analysis; assay type: functional, organism-based; settings: strain Towne
Procedure, shortened: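 Lysates taken at 72 hpi, equal protein run on SDS-PAGE and transferred to PVDF. Immunoblot for viral proteins (IE1/2, UL84, UL44, pp65) with β-actin as loading reference, chemiluminescent detection.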

Human betaherpesvirus 5 [15] = assay: Inhibition of viral protein expression in HCMV Towne infected in human HFF cells assessed as reduction in IE1 expression at 0.1 to 10 uM treated with compound following viral infection at MOI of 1 PFU/cell measured at 72 hrs post infection by Western blot analysis; assay type: functional, organism-based; settings: strain Towne; procedure, shortened: as §7
Human betaherpesvirus 5 [16] = assay: Antiviral activity against HCMV Towne infected in human HFF cells assessed as reduction in viral DNA replication at 1.5 uM treated with compound following viral infection at MOI of 0.1 PFU/cell by US17 real time PCR analysis; assay type: functional, organism-based; settings: strain Towne
Procedure, shortened: (§8)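 At set time points supernatants were harvested and cells lysed for DNA. Cell-associated viral DNA and supernatant viral DNA quantified by real-time PCR targeting a 151-bp conserved US17 region.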

Human betaherpesvirus 5 [17] = assay: Antiviral activity against HCMV Towne infected in human HFF cells assessed as reduction in viral DNA yields in the supernatant at 1.5 uM treated with compound following viral infection at MOI of 0.1 PFU/cell by US17 real time PCR analysis; assay type: functional, organism-based; settings: strain Towne; procedure, shortened: as §8
Human betaherpesvirus 5 [18] = assay: Antiviral activity against HCMV TB40 infected in human HFF cells assessed as reduction in plaque formation at 0.75 to 10 uM treated with compound following viral infection at […] measured after 8 days by crystal violet staining analysis; assay type: functional, organism-based; procedure, shortened: as §6
Human betaherpesvirus 5 [19] = assay: as §4, with “1” for “0.5”, “5” for “3”; assay type: functional, organism-based; settings: strain Towne; procedure, shortened: as §5
Human betaherpesvirus 5 [20] = assay: Inhibition of viral protein expression in HCMV Towne infected in human HFF cells assessed as reduction in IE1 expression at 0.3 to 10 uM treated with compound following viral infection at MOI of 1 PFU/cell measured at 72 hrs post infection by Western blot analysis; assay type: functional, organism-based; settings: strain Towne; procedure, shortened: as §7
Human betaherpesvirus 5 [21] = assay: Inhibition of viral protein expression in HCMV Towne infected in human HFF cells assessed as reduction in IE2 expression at 0.3 to 10 uM treated with compound following viral infection at MOI of 1 PFU/cell measured at 72 hrs post infection by Western blot analysis; assay type: functional, organism-based; settings: strain Towne; procedure, shortened: as §7
Human betaherpesvirus 5 [22] = assay: Antiviral activity against HCMV Towne infected in human HFF cells assessed as reduction in viral DNA replication at 5 uM treated with compound following viral infection at MOI of 0.1 PFU/cell by US17 real time PCR analysis; assay type: functional, organism-based; settings: strain Towne; procedure, shortened: as §8
Human betaherpesvirus 5 [23] = assay: Antiviral activity against HCMV Towne infected in human HFF cells assessed as reduction in viral DNA yields in the supernatant at 5 uM treated with compound following viral infection at MOI of 0.1 PFU/cell by US17 real time PCR analysis; assay type: functional, organism-based; settings: strain Towne; procedure, shortened: as §8
Human betaherpesvirus 5 [24] = assay: Antiviral activity against HCMV Towne infected in human HFF cells assessed as reduction in viral DNA replication at 2 uM treated with compound following viral infection at MOI of 0.1 PFU/cell by US17 real time PCR analysis; assay type: functional, organism-based; settings: strain Towne; procedure, shortened: as §8
Human betaherpesvirus 5 [25] = assay: Antiviral activity against HCMV Towne infected in human HFF cells assessed as reduction in viral DNA yields in the supernatant at 2 uM treated with compound following viral infection at MOI of 0.1 PFU/cell by US17 real time PCR analysis; assay type: functional, organism-based; settings: strain Towne; procedure, shortened: as §8
[26] = human gammaherpesvirus 4, 48 h, read-out: EC50

Structure (SMILES) | EC50 (Human betaherpesvirus 5 [1]) | EC50 (Human betaherpesvirus 5 [2]) | EC50 (Human betaherpesvirus 5 [3]) | CC50 (HFF) | EC50 (Human alphaherpesvirus 1; vero) | EC50 (Human alphaherpesvirus 2; vero) | EC50 (Human gammaherpesvirus 4; [26]) | EC50 ([4]; mef) | Activity (Human betaherpesvirus 5 [5]) | Activity (Human betaherpesvirus 5 [6]) | EC50 (Human betaherpesvirus 5 [7]) | EC50 (Human betaherpesvirus 5 [8]) | Activity (Human betaherpesvirus 5 [9]) | Activity (Human betaherpesvirus 5 [10]) | inhibition (Human betaherpesvirus 5 [11]) | inhibition (Human betaherpesvirus 5 [12]) | inhibition (Human betaherpesvirus 5 [13]) | inhibition (Human betaherpesvirus 5 [14]) | also measured
Nc1c(S(=O)(=O)c2cccs2)c2nc3ccccc3nc2n1Cc1ccccc1 | 390 nM | 260 nM | 330 nM | > 250000 nM | Not Active | Not Active | > 10000 nM | Not Active | inactive | Active | 130 nM | 570 nM | Active | Active | Active | Active | Active | Active | inhibition (Human betaherpesvirus 5 [15]): Active; Activity (Human betaherpesvirus 5 [16]): Active; Activity (Human betaherpesvirus 5 [17]): Active
CCN1CCN(CCCNC(=O)c2ccc3c(c2)sc2nc(-c4ccc(OC)cc4)cn23)CC1 | 850 nM | 840 nM | 1210 nM | 70900 nM | Not Active | Not Active | 1920 nM | Not Active | inactive | Active | 610 nM | 690 nM | – | – | – | – | – | – | Activity (Human betaherpesvirus 5 [18]): Active; Activity (Human betaherpesvirus 5 [19]): Active; inhibition (Human betaherpesvirus 5 [20]): Active; inhibition (Human betaherpesvirus 5 [21]): Active; Activity (Human betaherpesvirus 5 [22]): Active; Activity (Human betaherpesvirus 5 [23]): Active
CCc1ccc(NC(=O)[C@H](Cc2c[nH]c3ccccc23)NC(=O)[C@@H]2Cc3ccccc3CN2)cc1 | 640 nM | 170 nM | 340 nM | 86000 nM | – | – | – | – | inactive | – | 140 nM | 550 nM | Active | Active | Active | Active | Active | Active | EC50 (Human alphaherpesvirus 1; Human alphaherpesvirus 1, Vero, 36 h, read-out: EC50): 1780 nM; EC50 (Human alphaherpesvirus 2; Human alphaherpesvirus 2, Vero, 36 h, read-out: EC50): 1300 nM; EC50 (Human gammaherpesvirus 4): Not Active; EC50 ([4]; Murid betaherpesvirus 1, ATCC VR-1399, MEF, 72 h, read-out: EC50): 11700 nM; inhibition (INH) (Human betaherpesvirus 5 [6]): 100%; Activity (Human betaherpesvirus 5 [24]): Active; Activity (Human betaherpesvirus 5 [25]): Active
